Data reported in paper PMC11328607 (Journal of Enzyme Inhibition and Medicinal Chemistry, 2024).
Several values for one entry are separate records, joined by “and”; a condition that tells them apart may be missing. Identical values can stand only once. Like-named read-outs stand apart in the source and are kept apart here.

Tests used:
[1] = test system: normal human lung fibroblasts (Wi-38); test: MTT cytotoxicity assay on normal lung fibroblasts; type: cell-based; settings: for IC50: read-out: Wi-38 IC50
[2] = test system: human NSCLC A549 cells; test: MTT cytotoxicity assay on NSCLC cells; type: cell-based; settings: for IC50: Mean ± SD, n = 3; for fold more potent than cisplatin: A549 IC50 relative to cisplatin; for SI (ratio of IC50 for healthy and cancer cells): Wi-38 IC50 / A549 IC50
Outline: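 Human A549 and Wi-38 fibroblasts (ATCC) grown in DMEM with 10% FBS at 37 °C, 5% CO2. Wi-38 seeded at 5 x10^3 cells/well and given 24 h to attach; A549 run by the same MTT method. […] MTT 5 mg/ml added for 3 h at 37 °C, formazan dissolved in DMSO, A570 read. IC50 derived; SI = Wi-38 IC50/A549 IC50. Mean ± SD, n = 3.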

[3] = target: CaV3.2 (T-type) calcium channels (Homo sapiens, UniProt O95180); test: Whole cell patch-clamp T-type calcium channel block; type: cell-based; settings: HEK-tsA201, read-out: Block of CaV3.2 (T-type) currents, percentage of inhibition, 10 μM; HEK tsA-201 cells; n = 3
Sequence of CaV3.2 (T-type) calcium channels (O95180 whole entry): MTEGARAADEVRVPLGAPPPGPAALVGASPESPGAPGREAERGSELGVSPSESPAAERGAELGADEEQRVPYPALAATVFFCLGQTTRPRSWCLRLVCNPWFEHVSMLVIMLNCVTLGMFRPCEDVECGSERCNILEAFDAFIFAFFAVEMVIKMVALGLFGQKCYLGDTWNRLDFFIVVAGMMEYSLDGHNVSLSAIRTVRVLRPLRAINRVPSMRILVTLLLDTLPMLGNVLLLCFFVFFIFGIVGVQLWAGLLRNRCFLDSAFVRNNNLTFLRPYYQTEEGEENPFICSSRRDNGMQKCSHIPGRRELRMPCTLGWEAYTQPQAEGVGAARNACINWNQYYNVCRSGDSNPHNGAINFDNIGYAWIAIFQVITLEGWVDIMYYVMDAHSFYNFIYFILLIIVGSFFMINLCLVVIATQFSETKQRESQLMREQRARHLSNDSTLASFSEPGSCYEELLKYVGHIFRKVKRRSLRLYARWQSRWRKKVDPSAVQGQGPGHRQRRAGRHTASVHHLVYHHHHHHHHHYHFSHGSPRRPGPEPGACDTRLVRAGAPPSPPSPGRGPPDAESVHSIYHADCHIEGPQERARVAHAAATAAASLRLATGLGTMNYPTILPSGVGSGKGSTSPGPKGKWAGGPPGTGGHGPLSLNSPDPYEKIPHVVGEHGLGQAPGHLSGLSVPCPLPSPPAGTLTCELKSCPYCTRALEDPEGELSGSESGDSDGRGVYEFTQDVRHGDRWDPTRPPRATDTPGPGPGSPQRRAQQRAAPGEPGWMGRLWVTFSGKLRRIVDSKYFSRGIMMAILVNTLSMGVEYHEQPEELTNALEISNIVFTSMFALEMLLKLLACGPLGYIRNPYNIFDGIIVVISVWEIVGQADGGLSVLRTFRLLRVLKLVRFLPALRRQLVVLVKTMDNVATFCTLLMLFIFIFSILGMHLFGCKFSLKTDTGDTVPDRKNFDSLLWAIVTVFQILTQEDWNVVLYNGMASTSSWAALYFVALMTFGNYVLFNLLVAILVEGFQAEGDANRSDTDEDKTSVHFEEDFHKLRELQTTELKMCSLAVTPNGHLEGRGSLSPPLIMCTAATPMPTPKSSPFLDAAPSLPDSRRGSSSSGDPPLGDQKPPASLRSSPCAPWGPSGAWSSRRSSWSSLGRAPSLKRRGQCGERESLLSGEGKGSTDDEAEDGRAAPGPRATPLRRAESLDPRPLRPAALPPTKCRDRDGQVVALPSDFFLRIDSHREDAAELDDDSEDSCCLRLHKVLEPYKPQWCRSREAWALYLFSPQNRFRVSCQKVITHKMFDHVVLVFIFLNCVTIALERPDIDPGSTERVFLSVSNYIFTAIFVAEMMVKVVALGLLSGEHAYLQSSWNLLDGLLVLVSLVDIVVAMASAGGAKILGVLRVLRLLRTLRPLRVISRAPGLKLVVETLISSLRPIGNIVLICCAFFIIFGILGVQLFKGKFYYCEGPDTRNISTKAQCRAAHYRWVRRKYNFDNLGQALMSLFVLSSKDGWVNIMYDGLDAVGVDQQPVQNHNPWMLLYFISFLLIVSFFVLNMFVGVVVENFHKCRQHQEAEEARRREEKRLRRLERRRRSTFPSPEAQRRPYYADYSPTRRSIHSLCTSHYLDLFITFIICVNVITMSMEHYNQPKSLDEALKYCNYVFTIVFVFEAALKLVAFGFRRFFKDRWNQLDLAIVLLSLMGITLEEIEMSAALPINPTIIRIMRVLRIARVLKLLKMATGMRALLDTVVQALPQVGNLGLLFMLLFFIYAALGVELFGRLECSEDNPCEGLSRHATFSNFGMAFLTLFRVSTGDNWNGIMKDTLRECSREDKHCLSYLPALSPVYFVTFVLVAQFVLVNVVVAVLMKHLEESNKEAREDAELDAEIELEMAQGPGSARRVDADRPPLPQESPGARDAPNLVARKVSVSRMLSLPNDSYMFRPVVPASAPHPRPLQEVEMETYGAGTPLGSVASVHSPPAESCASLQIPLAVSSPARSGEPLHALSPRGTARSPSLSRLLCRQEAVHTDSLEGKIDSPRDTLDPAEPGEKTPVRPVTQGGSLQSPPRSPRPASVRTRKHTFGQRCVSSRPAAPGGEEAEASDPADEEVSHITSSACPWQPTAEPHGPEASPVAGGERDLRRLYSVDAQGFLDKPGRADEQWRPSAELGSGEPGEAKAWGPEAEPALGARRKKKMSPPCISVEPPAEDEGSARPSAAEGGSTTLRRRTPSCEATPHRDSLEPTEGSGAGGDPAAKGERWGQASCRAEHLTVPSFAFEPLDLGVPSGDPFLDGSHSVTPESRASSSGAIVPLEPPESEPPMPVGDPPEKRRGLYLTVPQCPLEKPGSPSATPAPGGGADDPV
Outline: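 Human embryonic kidney tsA-201 (293T) cells transiently transfected to express CaV3.2 T-type channels, then recorded by whole-cell patch clamp. Each test compound applied at 10 µM and block of T-type calcium current measured.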

[4] = test system: A549 cells; test: Combination studies with cisplatin; type: cell-based, human
[5] = target: MMP-9 (Homo sapiens, UniProt P14780); test: In vitro MMP-9 inhibition assay; type: biochemical
Sequence of MMP-9 (P14780 94-707): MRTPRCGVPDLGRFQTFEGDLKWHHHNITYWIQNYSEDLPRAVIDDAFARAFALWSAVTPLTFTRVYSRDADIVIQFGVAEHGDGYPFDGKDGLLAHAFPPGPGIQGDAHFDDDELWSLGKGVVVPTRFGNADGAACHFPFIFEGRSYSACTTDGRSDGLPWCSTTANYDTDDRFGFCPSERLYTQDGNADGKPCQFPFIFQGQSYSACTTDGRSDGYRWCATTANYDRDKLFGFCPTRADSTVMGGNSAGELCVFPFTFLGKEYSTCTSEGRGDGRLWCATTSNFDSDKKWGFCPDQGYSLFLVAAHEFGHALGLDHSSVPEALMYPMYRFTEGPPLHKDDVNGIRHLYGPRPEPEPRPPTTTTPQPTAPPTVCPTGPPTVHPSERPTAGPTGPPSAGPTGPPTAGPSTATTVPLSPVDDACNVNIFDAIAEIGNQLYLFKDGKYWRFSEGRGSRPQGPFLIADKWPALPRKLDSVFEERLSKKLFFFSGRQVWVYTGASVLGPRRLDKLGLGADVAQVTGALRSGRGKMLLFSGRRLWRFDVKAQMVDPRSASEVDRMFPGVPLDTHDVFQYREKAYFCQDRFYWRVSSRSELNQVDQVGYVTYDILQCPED
Outline: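 Commercial MMP-9 inhibitor assay kit, run per the manufacturer's instructions. Test compounds were assayed at 0.5 µM alongside the broad-spectrum hydroxamate MMP inhibitor NNGH as reference. For selectivity, MMP-2 inhibition was measured with a colorimetric MMP-2 inhibitor screening kit at the same 0.5 µM, also per the manufacturer's instructions.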

[6] = DPPH radical scavenging assay; settings: n = 3; for DPPH radical scavenging %: 12 h, dark
Outline: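 Test compound dissolved in 1:1 water:DMSO (v/v), then mixed with an equal volume of 0.6 mM DPPH in absolute ethanol, giving final 500, 250, 125, 100, 62.5 and 31.25 µg/mL. Kept 12 h at room temperature in complete darkness. Absorbance read at 517 nm. Inhibition % taken from control (A0) versus compound (A1) absorbance, IC50 then calculated. Mean ± SD, n = 3.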

[7] = Homo sapiens, A549, 72 h, read-out: A549 IC50, MTT, 72 h

Compound | IC50 ([1]; Homo sapiens, WI-38, 72 h) [nM] | Wi-38 EC100 (effective safe concentration at 100% cell viability) ([1]; MTT, 72 h, Mean ± SD, n = 3) | IC50 [2, 7] [nM] | inhibition at 10 µM [3] [%] | further results
N.N.[Cl][Pt][Cl] [Cisplatin, reference compound] |  |  |  |  | IC50 ([1]; MTT, 72 h, Mean ± SD, n = 3): 1330 ± 82 nM; IC50 ([2]; read-out: A549 IC50, MTT, 72 h): 586 ± 30 nM
[N-]=[N+]=NCC(=O)Nc1nc(-c2ccccc2)cs1 [Compound 3, 2-Azido-N-(4-phenylthiazol-2-yl)acetamide] | 1728 ± 3 | 429 nM and 429 ± 32 nM | 74.4 |  | fold more potent than cisplatin [2]: ~8 fold; IC50 ([2]; read-out: A549 IC50, MTT, 72 h): 74 ± 4 nM
O=C(Cn1cc(CO)nn1)Nc1nc(-c2ccccc2)cs1 [Compound 4, 2-[4-(Hydroxymethyl)-1H-1,2,3-triazol-1-yl]-N-(4-phenylthiazol-2-yl)acetamide] | 249 ± 2 | 58 ± 4 nM | 268 ± 2 | ~60 | 
O=Cc1cn(CC(=O)Nc2nc(-c3ccccc3)cs2)nn1 [Compound 5, 2–(4-Formyl-1H-1,2,3-triazol-1-yl)-N-(4-phenylthiazol-2-yl)acetamide] | 243 ± 14 | 78 ± 4 nM | 112 | 20 | 
CC(=O)C=Cc1cn(CC(=O)Nc2nc(-c3ccccc3)cs2)nn1 [Compound 6a, 2-[4–(3-Oxobut-1-en-1-yl)-1H-1,2,3-triazol-1-yl]-N-(4-phenylthiazol-2-yl)acetamide] | 1920 ± 212 | 460 nM and 460 ± 110 nM | 82 ± 5 |  | 
O=C(Cn1cc(C=CC(=O)c2ccc(F)cc2)nn1)Nc1nc(-c2ccccc2)cs1 [Compound 6d, 2-{4-[3–(4-Fluorophenyl)-3-oxoprop-1-en-1-yl]-1H-1,2,3-triazol-1-yl}-N-(4-phenylthiazol-2-yl)acetamide] | 255 ± 3 | 138 ± 9 nM | 21 ± 1 | ~60 | lowering of combination IC50 compared to cisplatin as single agent ([4]; 6d combined with cisplatin): > 72.3% and > 72.32%; dose reduction index (DRI) for cisplatin ([4]; 6d with cisplatin at IC50 doses): 6.89 folds; combination index (CI) ([4]; 6d with cisplatin, CI < 1 synergistic): 0.69 ± 0.05 and 0.69; fold more potent than cisplatin [2]: 27 fold; IC50 [5]: 90 ± 10 nM; selectivity to MMP-9 over MMP-2 (SI) ([5]; MMP-9 over MMP-2, 0.5 μM): 2.4; inhibition at 0.5 µM ([5]; read-out: MMP-9 % Inhibition (0.5 μM)): 96.2 ± 0.6%; fold more active than NNGH (MMP-9 IC50) ([5]; relative to NNGH): ~4 fold; DPPH radical scavenging % ([6]; 250 µg/mL): 70.9 ± 6.6%; DPPH radical scavenging % ([6]; 500 µg/mL): 85.4 ± 7.9%; DPPH radical scavenging IC50 ([6]; Mean ± SD): 146.9 ± 22.54 µg/mL
Cc1ccc(C2=NNC(c3cn(CC(=O)Nc4nc(-c5ccccc5)cs4)nn3)C2)cc1 (stereo not shown) [Compound 7c, 2-{4-[3-(p-tolyl)-4,5-dihydro-1H-pyrazol-5-yl]-1H-1,2,3-triazol-1-yl}-N-(4-phenylthiazol-2-yl)acetamide] | 230 ± 5 | 51 ± 7 nM | 200 ± 6 |  | SI (ratio of IC50 for healthy and cancer cells) [2]: 1.15
O=C(Cn1cc(C2CC(c3ccc(F)cc3)=NN2)nn1)Nc1nc(-c2ccccc2)cs1 (stereo not shown) [Compound 7d, 2-{4-[3–(4-Fluorophenyl)-4,5-dihydro-1H-pyrazol-5-yl]-1H-1,2,3-triazol-1-yl}-N-(4-phenylthiazol-2-yl)acetamide] | 1300 ± 31 | 108 ± 15 nM | 425 ± 17 |  | SI (ratio of IC50 for healthy and cancer cells) [2]: 3.05
O=C(C=Cc1cn(CC(=O)Nc2nc(-c3ccccc3)cs2)nn1)C=Cc1cn(CC(=O)Nc2nc(-c3ccccc3)cs2)nn1 [Compound 8, 2,2’-[(3-Oxopenta-1,4-diene-1,5-diyl)bis(1H-1,2,3-triazole-4,1-diyl)]bis(N-(4-phenylthiazol-2-yl)acetamide)] | 108 ± 3 | 38 ± 2 nM | 116 ± 1 |  | 
COc1ccc(S(=O)(=O)N(CC(=O)NO)CC(C)C)cc1 [NNGH, reference compound] |  |  |  |  | MMP-9 % Inhibition (0.5 μM) ([5]; 0.5 μM, Mean ± SD, n = 2): 56.8 ± 0.8%; IC50 ([5]; read-out: MMP-9 IC50, Mean ± SD, n = 2): 350 ± 10 nM
